Test results from ChEMBL document CHEMBL5247599, “New β-arylchalcogeno amines with procognitive properties targeting Carbonic Anhydrases and Monoamine Oxidases” (Eur J Med Chem, 2022).
Activity calls are given as the source filed them. The rule behind the calls is not given here.

Legend:
[1] = target: Carbonic anhydrase 1 (Homo sapiens) (UniProt P00915); experiment: Binding affinity to human CA1 by phenol red dye based stopped flow CO2 hydration assay; settings: filed as activator
How it was run: (§1)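 Purified recombinant human CA isoforms. CA-catalysed CO2 hydration was followed by stopped-flow with phenol red at 557 nm, taking initial rates over 10–100 s from at least six traces of the first 5–10% of reaction. Uncatalysed rates were subtracted. Activator stocks were 0.1 mM in deionised water, diluted down to 0.1 nM in assay buffer. K_A came from non-linear least-squares Michaelis–Menten fitting.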

[2] = target: Carbonic anhydrase 9 (Homo sapiens) (UniProt Q16790); experiment: Binding affinity to human CA9 by phenol red dye based stopped flow CO2 hydration assay; settings: filed as activator; how it was run: as §1
Mus musculus [3] = experiment: Pro-cognitive activity in C57Bl6 mouse assessed as attenuation of long-term memory deficit by measuring increase in exploration time for novel juvenile by measuring discrimination index at 50 nmol/uL, icv measured after 48 hrs by novel object recognition test; format: functional
How it was run: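 Social recognition in adult male C57Bl6 mice with intracerebroventricular cannulae. Habituation was 10 min with two empty cups. Twenty-four hours later, a novel 3–4-week-old juvenile was placed under one cup for 10 min of exploration, followed immediately by a 5 µL infusion at 1 µL/min. Retention 48 h later offered familiar versus novel juvenile, scoring snout-to-cup contact. DI = (tN−tF)/(tN+tF).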

Mus musculus [4] = experiment: Pro-cognitive activity in C57Bl6 mouse assessed as attenuation of long-term memory deficit by measuring increase in exploration time for novel object at 25 nmol/uL, icv measured after 24 hrs by novel object recognition test; format: functional, organism-based
How it was run: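 Novel object recognition in adult male C57Bl6 mice. Habituation was 10 min in an empty arena. Twenty-four hours later, mice explored two identical objects for 5 min, then received an immediate 5 µL lateral-ventricle infusion at 1 µL/min. A 5-min retention test with one familiar and one novel object followed 24 h later. Scores were % exploration time and DI = (tN−tF)/(tN+tF).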

Mus musculus [5] = experiment: Pro-cognitive activity in C57Bl6 mouse assessed as attenuation of long-term memory deficit by measuring increase in exploration time for novel juvenile at 50 nmol/uL, icv measured after 48 hrs by novel object recognition test; format: functional, organism-based
How it was run: (§2)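 Male adult C57Bl6 mice (8–9 weeks), lateral-ventricle cannula implanted 7 days earlier. Social recognition: 10-min habituation to arena with two empty cups; 24 h later 10-min acquisition with an unfamiliar juvenile (3–4 weeks) under one wire cup. Immediately after, 5 µL i.c.v. infusion at 1 µL/min. Retention at 48 h with familiar and novel juvenile; percentage time exploring each cup (snout-to-cup contact).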

[6] = target: Carbonic anhydrase 5A, mitochondrial (Homo sapiens) (UniProt P35218); experiment: Binding affinity to human CA5a by phenol red dye based stopped flow CO2 hydration assay; settings: filed as activator; how it was run: as §1
Mus musculus [7] = experiment: Pro-cognitive activity in C57Bl6 mouse assessed as attenuation of long-term memory deficit by measuring increase in exploration time for novel juvenile at 25 nmol/uL, icv measured after 48 hrs by novel object recognition test; format: functional, organism-based; how it was run: as §2
Mus musculus [8] = experiment: Pro-cognitive activity in C57Bl6 mouse assessed as attenuation of long-term memory deficit by measuring increase in exploration time for novel object at 50 nmol/uL, icv measured after 24 hrs by novel object recognition test; format: functional, organism-based
How it was run: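 Male adult C57Bl6 mice (8–9 weeks), lateral-ventricle cannula implanted one week before. 10-min habituation to empty open-field arena; 24 h later, 5-min acquisition with two identical objects, followed immediately by 5 µL i.c.v. infusion at 1 µL/min. 5-min retention test 24 h after acquisition with one familiar and one novel object; percentage exploration time per object, two-way ANOVA with Bonferroni.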

[9] = target: Carbonic anhydrase 4 (Homo sapiens) (UniProt P22748); experiment: Binding affinity to human CA4 by phenol red dye based stopped flow CO2 hydration assay; settings: filed as activator; how it was run: as §1
Carbonic anhydrase 4 (Homo sapiens), sequence (P22748 whole entry): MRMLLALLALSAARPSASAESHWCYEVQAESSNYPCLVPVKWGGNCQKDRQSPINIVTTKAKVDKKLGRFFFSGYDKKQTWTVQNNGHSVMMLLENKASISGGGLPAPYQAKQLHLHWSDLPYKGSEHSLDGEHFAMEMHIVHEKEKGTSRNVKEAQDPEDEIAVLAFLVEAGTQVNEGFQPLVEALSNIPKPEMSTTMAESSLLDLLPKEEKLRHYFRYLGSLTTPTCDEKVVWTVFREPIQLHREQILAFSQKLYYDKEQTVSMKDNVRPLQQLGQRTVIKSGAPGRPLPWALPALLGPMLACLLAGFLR

Carbonic anhydrase 5A, mitochondrial (Homo sapiens), sequence (P35218 whole entry): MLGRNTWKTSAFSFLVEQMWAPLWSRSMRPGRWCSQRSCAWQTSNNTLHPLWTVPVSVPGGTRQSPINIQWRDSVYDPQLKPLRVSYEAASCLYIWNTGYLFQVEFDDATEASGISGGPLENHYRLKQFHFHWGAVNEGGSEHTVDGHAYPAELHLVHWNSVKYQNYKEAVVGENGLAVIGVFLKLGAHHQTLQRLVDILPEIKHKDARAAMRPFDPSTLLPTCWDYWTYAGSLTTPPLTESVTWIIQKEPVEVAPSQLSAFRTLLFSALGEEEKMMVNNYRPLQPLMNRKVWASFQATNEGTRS
Carbonic anhydrase 1 (Homo sapiens), sequence (P00915 2-261 limits assumed): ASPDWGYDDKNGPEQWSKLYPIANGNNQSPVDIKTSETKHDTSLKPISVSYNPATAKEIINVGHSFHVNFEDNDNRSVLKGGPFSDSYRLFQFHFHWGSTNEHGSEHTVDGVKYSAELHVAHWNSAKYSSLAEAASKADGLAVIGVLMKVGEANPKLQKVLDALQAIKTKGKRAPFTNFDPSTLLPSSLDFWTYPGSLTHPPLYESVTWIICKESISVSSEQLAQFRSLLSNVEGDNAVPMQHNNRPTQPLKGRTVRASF

CC(N)CSc1ccccc1 (centres undefined)
Ka [1]: 11.8 µM | Ka [2]: 74.8 µM | Activity_index (Mus musculus [3]): 0.138 | Activity (Mus musculus [4]): inactive | Activity (Mus musculus [5]): Active | Ka [6]: 12.4 µM | Activity (Mus musculus [7]): inactive | Activity (Mus musculus [8]): Active | Ka [9]: 7.1 µM
